How the values were obtained:
[1] = system: rat; assay: concentration in expired air after dosing; negative times count back from the end of exposure; conditions: dosed: 1,1-dichloroethylene, inhalation, duration: 3 hr, male, Sprague-Dawley
[2] = system: Rat; assay: concentration in plasma after dosing; conditions: dosed: 2,4-Dichlorophenoxyacetic acid, 2.0 mg/kg, iv, Male, Sprague-Dawley
[3] = system: Hamster; assay: concentration in plasma after dosing; conditions: dosed: 2,4-Dichlorophenoxyacetic acid, 8.0 mg/kg, oral, Male, Syrian Golden
How it was run: (§1)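 Points were largely digitised from plot screenshots with WebPlotDigitizer or otherwise copied from tables, and they remain in the units each source reported. They come from published in vivo toxicokinetic studies and two structured collections. Sampling and analytical methods follow each source and were often not reported.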

[4] = system: Hamster; assay: concentration in plasma after dosing; conditions: dosed: 2,4-Dichlorophenoxyacetic acid, 8.0 mg/kg, iv, Male, Syrian Golden
How it was run: as §1

[5] = system: Mouse; assay: concentration in plasma after dosing; conditions: 3 h; dosed: 2-Hydroxy-4-methoxybenzophenone; 50 mg/kg; iv; Male; B6C3F1
[6] = system: Mouse; assay: concentration in plasma after dosing; conditions: 0.25 h; dosed: 2-Hydroxy-4-methoxybenzophenone; 250 mg/kg; oral; Female; B6C3F1
[7] = system: Rat; assay: concentration in brain after dosing; conditions: 3 h; dosed: Perfluorohexane-1-sulphonic acid – potassium salt; 16 mg/kg; oral; Female; F344
[8] = system: Rat; assay: concentration in kidney after dosing; conditions: 24 h; dosed: Perfluorohexane-1-sulphonic acid – potassium salt; 16 mg/kg; oral; Female; Harlan Sprague Dawley
[9] = system: Rat; assay: concentration in plasma after dosing; conditions: 20 min; dosed: Pyridine; 10 mg/kg; iv; Male; F344
[10] = system: Rat; assay: concentration in plasma after dosing; conditions: dosed: Pyridine, 25 mg/kg, oral, Male, F344
[11] = system: Rat; assay: concentration in brain after dosing; conditions: 0.5 h; dosed: alpha-Thujone; 50 mg/kg; oral; Female; Harlan Sprague Dawley
[12] = system: Rat; assay: concentration in brain after dosing; conditions: 2.5 h; dosed: 76231-76-0; 3.0 mg/kg; iv; Female; F344
[13] = system: Rat; assay: concentration in brain after dosing; conditions: 0.5 h; dosed: alpha-Thujone; 50 mg/kg; oral; Female; Harlan Sprague Dawley; remark: listed apart in the source
[14] = system: Rat; assay: concentration in brain after dosing; conditions: 2 min; dosed: alpha-Thujone; 50 mg/kg; oral; Male; Harlan Sprague Dawley

SMILES: C=C(Cl)Cl [1,1-dichloroethylene]
- concentration in expired air ([1]; 9 s, 150 ppm): 121 ppm
- concentration in expired air ([1]; 88 s, 75 ppm): 12.1 ppm
- concentration in expired air ([1]; 205 s, 75 ppm): 6.41 ppm
- concentration in expired air ([1]; 0.1527 h, 150 ppm): 5.19 ppm
- concentration in expired air ([1]; 0.2485 h, 150 ppm): 3.34 ppm
- concentration in expired air ([1]; 0.2565 h, 25 ppm): 3.35 ppm
- concentration in expired air ([1]; 0.3921 h, 25 ppm): 3.42 ppm
- concentration in expired air ([1]; 0.3921 h, 150 ppm): 3.42 ppm
- concentration in expired air ([1]; 0.4997 h, 150 ppm): 3.48 ppm
- concentration in expired air ([1]; 0.5037 h, 25 ppm): 3.48 ppm
- concentration in expired air ([1]; -1 s, 25 ppm, during exposure): 22.2 ppm
- concentration in expired air ([1]; -15 s, 75 ppm, during exposure): 63.3 ppm
- concentration in expired air ([1]; -0.1331 h, 150 ppm, during exposure): 121 ppm
- concentration in expired air ([1]; -0.1358 h, 75 ppm, during exposure): 63.9 ppm
- concentration in expired air ([1]; -0.1359 h, 25 ppm, during exposure): 22.4 ppm
- concentration in expired air ([1]; -0.2555 h, 25 ppm, during exposure): 22.1 ppm
- concentration in expired air ([1]; -0.2633 h, 75 ppm, during exposure): 63.2 ppm
- concentration in expired air ([1]; -0.2646 h, 150 ppm, during exposure): 120 ppm
- concentration in expired air ([1]; -0.3961 h, 150 ppm, during exposure): 119 ppm
- concentration in expired air ([1]; -0.3988 h, 75 ppm, during exposure): 63.1 ppm
- concentration in expired air ([1]; -0.399 h, 25 ppm, during exposure): 22.6 ppm
- concentration in expired air ([1]; -0.5345 h, 25 ppm, during exposure): 22.2 ppm
- concentration in expired air ([1]; -0.5384 h, 75 ppm, during exposure): 63.7 ppm
- concentration in expired air ([1]; -0.5396 h, 150 ppm, during exposure): 120 ppm
- concentration in expired air ([1]; -0.6461 h, 25 ppm, during exposure): 21.2 ppm
- concentration in expired air ([1]; -0.6578 h, 75 ppm, during exposure): 62 ppm
- concentration in expired air ([1]; -0.6591 h, 150 ppm, during exposure): 118 ppm
- concentration in expired air ([1]; -0.7936 h, 25 ppm, during exposure): 22.1 ppm
- concentration in expired air ([1]; -0.7986 h, 150 ppm, during exposure): 119 ppm
- concentration in expired air ([1]; -0.8014 h, 75 ppm, during exposure): 62.6 ppm
- concentration in expired air ([1]; -0.9261 h, 150 ppm, during exposure): 117 ppm
- concentration in expired air ([1]; -0.9328 h, 75 ppm, during exposure): 61.6 ppm
- concentration in expired air ([1]; -0.9371 h, 25 ppm, during exposure): 21.7 ppm
- concentration in expired air ([1]; -1.08 h, 75 ppm, during exposure): 61.2 ppm
- concentration in expired air ([1]; -1.085 h, 25 ppm, during exposure): 21.9 ppm
- concentration in expired air ([1]; -1.085 h, 150 ppm, during exposure): 117 ppm
- concentration in expired air ([1]; -1.204 h, 25 ppm, during exposure): 21.5 ppm
- concentration in expired air ([1]; -1.208 h, 75 ppm, during exposure): 60.8 ppm
- concentration in expired air ([1]; -1.209 h, 150 ppm, during exposure): 115 ppm
- concentration in expired air ([1]; -1.343 h, 75 ppm, during exposure): 60.7 ppm
- concentration in expired air ([1]; -1.344 h, 25 ppm, during exposure): 21.5 ppm
- concentration in expired air ([1]; -1.344 h, 150 ppm, during exposure): 114 ppm
- concentration in expired air ([1]; -1.479 h, 75 ppm, during exposure): 61.3 ppm
- concentration in expired air ([1]; -1.483 h, 25 ppm, during exposure): 21.4 ppm
- concentration in expired air ([1]; -1.484 h, 150 ppm, during exposure): 114 ppm
- concentration in expired air ([1]; -1.595 h, 25 ppm, during exposure): 21.3 ppm
- concentration in expired air ([1]; -1.595 h, 150 ppm, during exposure): 113 ppm
- concentration in expired air ([1]; -1.598 h, 75 ppm, during exposure): 60.6 ppm
- concentration in expired air ([1]; -1.73 h, 25 ppm, during exposure): 20.9 ppm
- concentration in expired air ([1]; -1.735 h, 150 ppm, during exposure): 112 ppm
- concentration in expired air ([1]; -1.738 h, 75 ppm, during exposure): 60.5 ppm
- concentration in expired air ([1]; -1.854 h, 25 ppm, during exposure): 20.6 ppm
- concentration in expired air ([1]; -1.857 h, 75 ppm, during exposure): 59.8 ppm
- concentration in expired air ([1]; -1.858 h, 150 ppm, during exposure): 111 ppm
- concentration in expired air ([1]; -1.993 h, 25 ppm, during exposure): 20.5 ppm
- concentration in expired air ([1]; -1.997 h, 75 ppm, during exposure): 60.7 ppm
- concentration in expired air ([1]; -1.998 h, 150 ppm, during exposure): 111 ppm
- concentration in expired air ([1]; -2.058 h, 150 ppm, during exposure): 111 ppm
- concentration in expired air ([1]; -2.061 h, 25 ppm, during exposure): 20.1 ppm
- concentration in expired air ([1]; -2.061 h, 75 ppm, during exposure): 61 ppm
- concentration in expired air ([1]; -2.125 h, 25 ppm, during exposure): 17.6 ppm
- concentration in expired air ([1]; -2.129 h, 75 ppm, during exposure): 60.6 ppm
- concentration in expired air ([1]; -2.137 h, 150 ppm, during exposure): 110 ppm
- concentration in expired air ([1]; -2.189 h, 25 ppm, during exposure): 19.7 ppm
- concentration in expired air ([1]; -2.196 h, 75 ppm, during exposure): 57.4 ppm
- concentration in expired air ([1]; -2.197 h, 150 ppm, during exposure): 112 ppm
- concentration in expired air ([1]; -2.256 h, 25 ppm, during exposure): 19.7 ppm
- concentration in expired air ([1]; -2.257 h, 150 ppm, during exposure): 110 ppm
- concentration in expired air ([1]; -2.26 h, 75 ppm, during exposure): 59.3 ppm
- concentration in expired air ([1]; -2.336 h, 25 ppm, during exposure): 20.6 ppm
- concentration in expired air ([1]; -2.336 h, 75 ppm, during exposure): 59.9 ppm
- concentration in expired air ([1]; -2.336 h, 150 ppm, during exposure): 108 ppm
- concentration in expired air ([1]; -2.396 h, 150 ppm, during exposure): 109 ppm
- concentration in expired air ([1]; -2.4 h, 25 ppm, during exposure): 19.6 ppm
- concentration in expired air ([1]; -2.408 h, 75 ppm, during exposure): 58.9 ppm
- concentration in expired air ([1]; -2.456 h, 150 ppm, during exposure): 107 ppm
- concentration in expired air ([1]; -2.46 h, 25 ppm, during exposure): 19.6 ppm
- concentration in expired air ([1]; -2.475 h, 75 ppm, during exposure): 58.8 ppm
- concentration in expired air ([1]; -2.531 h, 150 ppm, during exposure): 104 ppm
- concentration in expired air ([1]; -2.535 h, 25 ppm, during exposure): 18.9 ppm
- concentration in expired air ([1]; -2.539 h, 75 ppm, during exposure): 57.5 ppm
- concentration in expired air ([1]; -2.591 h, 25 ppm, during exposure): 17.9 ppm
- concentration in expired air ([1]; -2.595 h, 150 ppm, during exposure): 97.7 ppm
- concentration in expired air ([1]; -2.599 h, 75 ppm, during exposure): 56.2 ppm
- concentration in expired air ([1]; -2.651 h, 25 ppm, during exposure): 16.6 ppm
- concentration in expired air ([1]; -2.654 h, 150 ppm, during exposure): 93.5 ppm
- concentration in expired air ([1]; -2.658 h, 75 ppm, during exposure): 54.9 ppm
- concentration in expired air ([1]; -2.726 h, 25 ppm, during exposure): 15 ppm
- concentration in expired air ([1]; -2.73 h, 75 ppm, during exposure): 54.3 ppm
- concentration in expired air ([1]; -2.733 h, 150 ppm, during exposure): 88.4 ppm
- concentration in expired air ([1]; -2.792 h, 150 ppm, during exposure): 82.7 ppm
- concentration in expired air ([1]; -2.794 h, 25 ppm, during exposure): 14.7 ppm
- concentration in expired air ([1]; -2.798 h, 75 ppm, during exposure): 52.3 ppm
- concentration in expired air ([1]; -2.856 h, 150 ppm, during exposure): 76.7 ppm
- concentration in expired air ([1]; -2.858 h, 25 ppm, during exposure): 12.4 ppm
- concentration in expired air ([1]; -2.861 h, 75 ppm, during exposure): 48.8 ppm
- concentration in expired air ([1]; -2.925 h, 25 ppm, during exposure): 13.3 ppm
- concentration in expired air ([1]; -2.926 h, 300 ppm, during exposure): 190 ppm
- concentration in expired air ([1]; -2.927 h, 150 ppm, during exposure): 71.9 ppm
- concentration in expired air ([1]; -2.933 h, 75 ppm, during exposure): 46.2 ppm

SMILES: O=C(O)COc1ccc(Cl)cc1Cl [2,4-Dichlorophenoxyacetic acid]
- concentration in plasma ([2]; 2.5 min): 28500 ng/mL
- concentration in plasma ([2]; 10 min): 10400 ng/mL
- concentration in plasma ([2]; 0.25 h): 14100 ng/mL
- concentration in plasma ([2]; 0.5 h): 9550 ng/mL
- concentration in plasma ([2]; 0.75 h): 5750 ng/mL
- concentration in plasma ([2]; 2 h): 2070 ng/mL
- concentration in plasma ([2]; 3 h): 419 ng/mL
- concentration in plasma ([2]; 3.5 h): 410 ng/mL
- concentration in plasma ([3]; 2.5 min): 2380 ng/mL
- concentration in plasma ([3]; 5 min): 9420 ng/mL
- concentration in plasma ([3]; 0.25 h): 4060 ng/mL
- concentration in plasma ([3]; 0.5 h): 1230 ng/mL
- concentration in plasma ([3]; 1 h): 1030 ng/mL
- concentration in plasma ([3]; 2 h): 511 ng/mL
- concentration in plasma ([4]; 5 min): 55300 ng/mL
- concentration in plasma ([4]; 40 min): 3090 ng/mL

SMILES: O=C(c1ccccc1)c1ccc(O)cc1O [2,4-Dihydroxybenzophenone]
- concentration in plasma [5]: 232 ng/mL
- concentration in plasma [6]: 1050 ng/mL

SMILES: O=S(=O)([O-])C(F)(F)C(F)(F)C(F)(F)C(F)(F)C(F)(F)C(F)(F)F.[K+] [Perfluorohexane-1-sulphonic acid – potassium salt]
- concentration in brain [7]: 1600 ng/g
- concentration in kidney [8]: 24300 ng/g

SMILES: c1ccncc1 [Pyridine]
- concentration in plasma [9]: 6010 ng/mL
- concentration in plasma ([10]; 5 min): 7460 ng/mL
- concentration in plasma ([10]; 4 h): 15900 ng/mL

SMILES: CC(C)[C@]12CC(=O)[C@H](C)[C@H]1C2 [alpha-Thujone]
- concentration in brain [11]: 8580 ng/g
- concentration in brain [12]: 19.8 ng/g
- concentration in brain [13]: 865 ng/g
- concentration in brain [14]: 23.4 ng/g
